Columns and labels:
Assay type in all cases: functional
Staphylococcus aureus [1] = test: Antibacterial activity against Staphylococcus aureus assessed as growth inhibition at 25 ug/well after 24 hrs by agar well diffusion method; details: read-out: DIZ
Summary of the method: (§1)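 Agar well diffusion on […] swabbed with a 24 h broth culture. Samples were dissolved in DMSO and loaded at three per-well amounts into 6 mm wells. Incubation was 37 °C for 24 h, then inhibition zone diameter was read in mm. DMSO served as the negative control. Runs were in duplicate and averaged.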

Staphylococcus aureus [2] = test: Antibacterial activity against Staphylococcus aureus assessed as growth inhibition at 50 ug/well after 24 hrs by agar well diffusion method; details: read-out: DIZ; summary of the method: as §1
Staphylococcus aureus [3] = test: Antibacterial activity against Staphylococcus aureus assessed as growth inhibition at 100 ug/well after 24 hrs by agar well diffusion method; details: read-out: DIZ; summary of the method: as §1
Bacillus subtilis [4] = test: Antibacterial activity against Bacillus subtilis assessed as growth inhibition at 25 ug/well after 24 hrs by agar well diffusion method; details: read-out: DIZ; summary of the method: as §1
Bacillus subtilis [5] = test: Antibacterial activity against Bacillus subtilis assessed as growth inhibition at 50 ug/well after 24 hrs by agar well diffusion method; details: read-out: DIZ; summary of the method: as §1
Bacillus subtilis [6] = test: Antibacterial activity against Bacillus subtilis assessed as growth inhibition at 100 ug/well after 24 hrs by agar well diffusion method; details: read-out: DIZ; summary of the method: as §1
Pseudomonas aeruginosa [7] = test: Antibacterial activity against Pseudomonas aeruginosa assessed as growth inhibition at 25 ug/well after 24 hrs by agar well diffusion method; details: read-out: DIZ; summary of the method: as §1
Pseudomonas aeruginosa [8] = test: Antibacterial activity against Pseudomonas aeruginosa assessed as growth inhibition at 50 ug/well after 24 hrs by agar well diffusion method; details: read-out: DIZ; summary of the method: as §1
Pseudomonas aeruginosa [9] = test: Antibacterial activity against Pseudomonas aeruginosa assessed as growth inhibition at 100 ug/well after 24 hrs by agar well diffusion method; details: read-out: DIZ; summary of the method: as §1
Klebsiella pneumoniae [10] = test: Antibacterial activity against Klebsiella pneumoniae assessed as growth inhibition at 25 ug/well after 24 hrs by agar well diffusion method; details: read-out: DIZ; summary of the method: as §1
Klebsiella pneumoniae [11] = test: Antibacterial activity against Klebsiella pneumoniae assessed as growth inhibition at 50 ug/well after 24 hrs by agar well diffusion method; details: read-out: DIZ; summary of the method: as §1
Klebsiella pneumoniae [12] = test: Antibacterial activity against Klebsiella pneumoniae assessed as growth inhibition at 100 ug/well after 24 hrs by agar well diffusion method; details: read-out: DIZ; summary of the method: as §1
Aspergillus niger [13] = test: Antifungal activity against Aspergillus niger assessed as inhibition of spore germination at 25 ug/well after 48 hrs by agar well diffusion method; details: read-out: DIZ
Summary of the method: (§2)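 Well diffusion using 6 mm bored wells loaded with DMSO solutions at three per-well amounts, with a DMSO negative control. Plates were held at 28 °C for 48 h, then zone of inhibition diameter was measured in mm. Runs were in duplicate and averaged.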

Aspergillus niger [14] = test: Antifungal activity against Aspergillus niger assessed as inhibition of spore germination at 50 ug/well after 48 hrs by agar well diffusion method; details: read-out: DIZ; summary of the method: as §2
Staphylococcus aureus [15] = test: Antibacterial activity against Staphylococcus aureus assessed as growth inhibition after 24 hrs by broth dilution method
Summary of the method: (§3)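 Tube broth dilution with fresh nutrient broth as diluent and a 24 h old bacterial culture. Compound dilutions were added to the tubes, which were incubated at 37 °C for 24 h. Solvent control without sample was run in parallel. MIC was the lowest concentration showing no visible turbidity.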

Bacillus subtilis [16] = test: Antibacterial activity against Bacillus subtilis assessed as growth inhibition after 24 hrs by broth dilution method; summary of the method: as §3
Pseudomonas aeruginosa [17] = test: Antibacterial activity against Pseudomonas aeruginosa assessed as growth inhibition after 24 hrs by broth dilution method; summary of the method: as §3
Klebsiella pneumoniae [18] = test: Antibacterial activity against Klebsiella pneumoniae assessed as growth inhibition after 24 hrs by broth dilution method; summary of the method: as §3
Aspergillus niger [19] = test: Antifungal activity against Aspergillus niger assessed as growth inhibition after 48 hrs by broth dilution method
Summary of the method: (§4)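 Tube broth dilution with nutrient broth as diluent. Compound dilutions were added to fungal cultures and incubated at 28 °C for 48 h. A solvent control without sample was included. MIC was the lowest concentration with no visible growth or turbidity.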

Penicillium chrysogenum [20] = test: Antifungal activity against Penicillium chrysogenum assessed as growth inhibition after 48 hrs by broth dilution method; summary of the method: as §4
Staphylococcus aureus [21] = test: Bactericidal activity against Staphylococcus aureus after 24 hrs
Bacillus subtilis [22] = test: Bactericidal activity against Bacillus subtilis after 24 hrs
Pseudomonas aeruginosa [23] = test: Bactericidal activity against Pseudomonas aeruginosa after 24 hrs
Klebsiella pneumoniae [24] = test: Bactericidal activity against Klebsiella pneumoniae after 24 hrs
Aspergillus niger [25] = test: Fungicidal activity against Aspergillus niger after 48 hrs
Penicillium chrysogenum [26] = test: Fungicidal activity against Penicillium chrysogenum after 48 hrs
Staphylococcus aureus [27] = test: Ratio of MBC to MIC for Staphylococcus aureus
Aspergillus niger [28] = test: Ratio of MFC to MIC for Aspergillus niger

c1ccc(-c2csc(Nc3cc(-c4ccccc4)n(-c4nc(-c5ccccc5)cs4)n3)n2)cc1
zone of inhibition at 25 µg/disc (Staphylococcus aureus [1]): 29 mm
zone of inhibition at 50 µg/disc (Staphylococcus aureus [2]): 31 mm
zone of inhibition at 100 µg/disc (Staphylococcus aureus [3]): 32 mm
zone of inhibition at 25 µg/disc (Bacillus subtilis [4]): 25 mm
zone of inhibition at 50 µg/disc (Bacillus subtilis [5]): 26 mm
zone of inhibition at 100 µg/disc (Bacillus subtilis [6]): 28 mm
zone of inhibition at 25 µg/disc (Pseudomonas aeruginosa [7]): 17 mm
zone of inhibition at 50 µg/disc (Pseudomonas aeruginosa [8]): 18 mm
zone of inhibition at 100 µg/disc (Pseudomonas aeruginosa [9]): 21 mm
zone of inhibition at 25 µg/disc (Klebsiella pneumoniae [10]): 30 mm
zone of inhibition at 50 µg/disc (Klebsiella pneumoniae [11]): 32 mm
zone of inhibition at 100 µg/disc (Klebsiella pneumoniae [12]): 35 mm
zone of inhibition at 25 µg/disc (Aspergillus niger [13]): 25 mm
zone of inhibition at 50 µg/disc (Aspergillus niger [14]): 28 mm
MIC (Staphylococcus aureus [15]): 12.5 µg
MIC (Bacillus subtilis [16]): 50 µg
MIC (Pseudomonas aeruginosa [17]): 50 µg
MIC (Klebsiella pneumoniae [18]): 50 µg
MIC (Aspergillus niger [19]): 25 µg
MIC (Penicillium chrysogenum [20]): 50 µg
MBC (Staphylococcus aureus [21]): 50 µg
MBC (Bacillus subtilis [22]): 200 µg
MBC (Pseudomonas aeruginosa [23]): >200 µg
MBC (Klebsiella pneumoniae [24]): >200 µg
MFC (Aspergillus niger [25]): 100 µg
MFC (Penicillium chrysogenum [26]): 200 µg

Clc1ccc(-c2c[nH]c(Nc3cc(-c4ccc(Cl)cc4)n(-c4nc(-c5ccc(Cl)cc5)cs4)n3)n2)cc1
zone of inhibition at 25 µg/disc (Staphylococcus aureus [1]): 32 mm
zone of inhibition at 50 µg/disc (Staphylococcus aureus [2]): 33 mm
zone of inhibition at 100 µg/disc (Staphylococcus aureus [3]): 35 mm
zone of inhibition at 25 µg/disc (Bacillus subtilis [4]): 27 mm
zone of inhibition at 50 µg/disc (Bacillus subtilis [5]): 29 mm
zone of inhibition at 100 µg/disc (Bacillus subtilis [6]): 30 mm
zone of inhibition at 25 µg/disc (Pseudomonas aeruginosa [7]): 18 mm
zone of inhibition at 50 µg/disc (Pseudomonas aeruginosa [8]): 19 mm
zone of inhibition at 100 µg/disc (Pseudomonas aeruginosa [9]): 23 mm
zone of inhibition at 25 µg/disc (Klebsiella pneumoniae [10]): 32 mm
zone of inhibition at 50 µg/disc (Klebsiella pneumoniae [11]): 34 mm
zone of inhibition at 100 µg/disc (Klebsiella pneumoniae [12]): 38 mm
zone of inhibition at 25 µg/disc (Aspergillus niger [13]): 33 mm
zone of inhibition at 50 µg/disc (Aspergillus niger [14]): 36 mm
MIC (Staphylococcus aureus [15]): 6.25 µg
MIC (Bacillus subtilis [16]): 50 µg
MIC (Pseudomonas aeruginosa [17]): 50 µg
MIC (Klebsiella pneumoniae [18]): 50 µg
MIC (Aspergillus niger [19]): 6.25 µg
MIC (Penicillium chrysogenum [20]): 25 µg
MBC (Staphylococcus aureus [21]): 12.5 µg
MBC (Bacillus subtilis [22]): 200 µg
MBC (Pseudomonas aeruginosa [23]): 200 µg
MBC (Klebsiella pneumoniae [24]): 200 µg
MFC (Aspergillus niger [25]): 12.5 µg
MFC (Penicillium chrysogenum [26]): 100 µg
Ratio (Staphylococcus aureus [27]): 2
Ratio (Aspergillus niger [28]): 2

Clc1ccc(-c2csc(Nc3cc(-c4ccc(Cl)cc4)n(-c4nc(-c5ccc(Cl)cc5)cs4)n3)n2)cc1
zone of inhibition at 25 µg/disc (Staphylococcus aureus [1]): 34 mm
zone of inhibition at 50 µg/disc (Staphylococcus aureus [2]): 36 mm
zone of inhibition at 100 µg/disc (Staphylococcus aureus [3]): 38 mm
zone of inhibition at 25 µg/disc (Bacillus subtilis [4]): 29 mm
zone of inhibition at 50 µg/disc (Bacillus subtilis [5]): 32 mm
zone of inhibition at 100 µg/disc (Bacillus subtilis [6]): 35 mm
zone of inhibition at 25 µg/disc (Pseudomonas aeruginosa [7]): 20 mm
zone of inhibition at 50 µg/disc (Pseudomonas aeruginosa [8]): 22 mm
zone of inhibition at 100 µg/disc (Pseudomonas aeruginosa [9]): 25 mm
zone of inhibition at 25 µg/disc (Klebsiella pneumoniae [10]): 35 mm
zone of inhibition at 50 µg/disc (Klebsiella pneumoniae [11]): 37 mm
zone of inhibition at 100 µg/disc (Klebsiella pneumoniae [12]): 41 mm
zone of inhibition at 25 µg/disc (Aspergillus niger [13]): 29 mm
zone of inhibition at 50 µg/disc (Aspergillus niger [14]): 31 mm
MIC (Staphylococcus aureus [15]): 6.25 µg
MIC (Bacillus subtilis [16]): 25 µg
MIC (Pseudomonas aeruginosa [17]): 50 µg
MIC (Klebsiella pneumoniae [18]): 25 µg
MIC (Aspergillus niger [19]): 12.5 µg
MIC (Penicillium chrysogenum [20]): 50 µg
MBC (Staphylococcus aureus [21]): 12.5 µg
MBC (Bacillus subtilis [22]): 100 µg
MBC (Pseudomonas aeruginosa [23]): 200 µg
MBC (Klebsiella pneumoniae [24]): 100 µg
MFC (Aspergillus niger [25]): 100 µg
MFC (Penicillium chrysogenum [26]): 200 µg
Ratio (Staphylococcus aureus [27]): 2

c1ccc(-c2c[nH]c(Nc3cc(-c4ccccc4)n(-c4nc(-c5ccccc5)cs4)n3)n2)cc1
zone of inhibition at 25 µg/disc (Staphylococcus aureus [1]): 27 mm
zone of inhibition at 50 µg/disc (Staphylococcus aureus [2]): 28 mm
zone of inhibition at 100 µg/disc (Staphylococcus aureus [3]): 30 mm
zone of inhibition at 25 µg/disc (Bacillus subtilis [4]): 24 mm
zone of inhibition at 50 µg/disc (Bacillus subtilis [5]): 26 mm
zone of inhibition at 100 µg/disc (Bacillus subtilis [6]): 27 mm
zone of inhibition at 25 µg/disc (Pseudomonas aeruginosa [7]): 15 mm
zone of inhibition at 50 µg/disc (Pseudomonas aeruginosa [8]): 17 mm
zone of inhibition at 100 µg/disc (Pseudomonas aeruginosa [9]): 20 mm
zone of inhibition at 25 µg/disc (Klebsiella pneumoniae [10]): 28 mm
zone of inhibition at 50 µg/disc (Klebsiella pneumoniae [11]): 29 mm
zone of inhibition at 100 µg/disc (Klebsiella pneumoniae [12]): 33 mm
zone of inhibition at 25 µg/disc (Aspergillus niger [13]): 32 mm
zone of inhibition at 50 µg/disc (Aspergillus niger [14]): 34 mm
MIC (Staphylococcus aureus [15]): 12.5 µg
MIC (Bacillus subtilis [16]): 50 µg
MIC (Pseudomonas aeruginosa [17]): 50 µg
MIC (Klebsiella pneumoniae [18]): 50 µg
MIC (Aspergillus niger [19]): 12.5 µg
MIC (Penicillium chrysogenum [20]): 25 µg
MBC (Staphylococcus aureus [21]): 50 µg
MBC (Bacillus subtilis [22]): 200 µg
MBC (Pseudomonas aeruginosa [23]): >200 µg
MBC (Klebsiella pneumoniae [24]): >200 µg
MFC (Aspergillus niger [25]): 100 µg
MFC (Penicillium chrysogenum [26]): 100 µg
